Data from publication PMC12118959 (Toxicological Sciences, 2025).
Counter-ions that a name gives are not always drawn.

Columns and labels:
3D ECTs [1] = experiment: Contractility; type: cell-based, human; settings: for MEC (minimum effective concentration), active force: serum-free, paced at 1 Hz, 15 min per concentration
How it was run: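 Tissues were built from iCell cardiomyocytes plus human ventricular cardiac fibroblasts in hydrogel on Biowire II wires. After 30 min chamber equilibration, a 30-s baseline video was recorded, then a second one 10 min after a medium-pipetting step. Test compound in DMSO was added cumulatively at 3 or 4 rising concentrations (final DMSO 0.001–0.1%), 15 min each, with a 30-s video per concentration. n=6–9 tissues, one compound per tissue.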

NaV1.5 = settings: read-out: NaV1.5 IC50; ref Wang et al. 2010; cited from earlier work
2D hiPSC-CMs [2] = experiment: Motion-field imaging contractility; type: cell-based, human; settings: for MEC (minimum effective concentration), maximum contraction speed: serum-containing medium, concentration for 1.08-fold increase or 0.92-fold decrease
How it was run: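 Thawed iCell hiPSC-CMs were re-plated on day 7 onto a ~3 mm fibronectin spot and cultured 5–9 days at 37°C, 5% CO2, with serum-containing medium overnight before recording. Phase-contrast video at 4x, 150 frames/s, analysed by block-matching. After sham baseline, cumulative additions from 1,000-fold DMSO stocks (final DMSO 0.1–0.4% v/v), 15 min each, 10-s videos; 4–5 wells. MEC by four-parameter log fit, 1.08/0.92-fold cutoffs.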

CaV1.2 = settings: read-out: CaV1.2 IC50; ref Ando et al. 2017; cited from earlier work
hERG = settings: read-out: hERG IC50; ref Sube and Ertel 2017; cited from earlier work
2D hiPSC-CMs [3] = settings: ref Okai et al. 2020; cited from earlier work
aligned hiPSC-CMs = settings: ref Satsuka et al. 2024; cited from earlier work
3D ECTs [4] = settings: read-out: EC50, positive inotropic effect; same 3D ECT model; ref Feric et al. 2019; cited from earlier work

SMILES: CC(C)NCC(O)COc1cccc2ccccc12 (racemic) [Propranolol, (±)-propranolol hydrochloride]
- MEC (minimum effective concentration), active force (3D ECTs [1]): 3.0 µM
- MEC (minimum effective concentration), active force (3D ECTs [1]; listed as propranolol): ~3 µM
- IC50 (NaV1.5): 3000 nM

SMILES: Nc1cc(-c2ccncc2)c[nH]c1=O [Amrinone, amrinone]
- MEC (minimum effective concentration), maximum contraction speed (2D hiPSC-CMs [2]): >100 µM

SMILES: CC(=O)Oc1ccccc1C(=O)O [Aspirin, acetylsalicylic acid]
- MEC (minimum effective concentration), maximum contraction speed (2D hiPSC-CMs [2]): >300 µM
- Concentration up to which no effect on active force was observed (3D ECTs [1]): 300 µM
- MEC (minimum effective concentration), active force (3D ECTs [1]): >300 µM

SMILES: C[C@H](CS)C(=O)N1CCC[C@H]1C(=O)O [Captopril, captopril]
- MEC (minimum effective concentration), maximum contraction speed (2D hiPSC-CMs [2]): >100 µM
- Concentration up to which no effect on active force was observed (3D ECTs [1]): 100 µM
- MEC (minimum effective concentration), active force (3D ECTs [1]): >100 µM

SMILES: CN/C(=N/CCSCc1nc[nH]c1C)NC#N [Cimetidine, cimetidine]
- MEC (minimum effective concentration), maximum contraction speed (2D hiPSC-CMs [2]): >100 µM
- Concentration up to which no effect on active force was observed (3D ECTs [1]): 100 µM
- MEC (minimum effective concentration), active force (3D ECTs [1]): >100 µM

SMILES: COc1ccc(Cl)cc1C(=O)NCCc1ccc(S(=O)(=O)NC(=O)NC2CCCCC2)cc1 [Glibenclamide, glyburide]
- MEC (minimum effective concentration), maximum contraction speed (2D hiPSC-CMs [2]): >100 µM
- MEC (minimum effective concentration), active force (3D ECTs [1]): >100 µM

SMILES: O=C(CCCN1CCC(O)(c2ccc(Cl)cc2)CC1)c1ccc(F)cc1 [Haloperidol, haloperidol]
- Concentration at which irregular beating was induced (2D hiPSC-CMs [2]): above 0.10 µM
- MEC (minimum effective concentration), maximum contraction speed (2D hiPSC-CMs [2]): >0.10 µM
- IC50 (CaV1.2): 1300 nM
- MEC (minimum effective concentration), active force (3D ECTs [1]): 0.30 µM

SMILES: CC(C)NCC(O)c1ccc(O)c(O)c1 (stereo not shown) [Isoproterenol, isoproterenol]
- MEC, positive inotropic effect (maximum contraction speed) (2D hiPSC-CMs [2]): 0.35 nM
- MEC, positive inotropic effect (active force) (3D ECTs [1]): below 0.1 nM
- MEC (minimum effective concentration), active force (3D ECTs [1]): <0.00010 µM

SMILES: Cc1ccc(N(CC2=NCCN2)c2cccc(O)c2)cc1 [Phentolamine, phentolamine hydrochloride]
- MEC (minimum effective concentration), maximum contraction speed (2D hiPSC-CMs [2]): >0.30 µM
- IC50 (hERG): 850 nM
- Concentration up to which no effect on active force was observed (3D ECTs [1]): 3.0 µM

SMILES: COc1ccc(-c2nc3ccc(C4=NNC(=O)CC4C)cc3[nH]2)cc1 (stereo not shown) [Pimobendan, pimobendan]
- MEC (minimum effective concentration), maximum contraction speed (2D hiPSC-CMs [2]): >60 µM

SMILES: CC[C@H](C)C(=O)O[C@H]1C[C@H](O)C=C2C=C[C@H](C)[C@H](CC[C@@H](O)C[C@@H](O)CC(=O)O)[C@H]21 [Pravastatin, pravastatin]
- MEC (minimum effective concentration), maximum contraction speed (2D hiPSC-CMs [2]): >100 µM
- Concentration up to which no effect on active force was observed (3D ECTs [1]): 100 µM
- MEC (minimum effective concentration), active force (3D ECTs [1]): >100 µM

SMILES: CCOc1ccccc1OCCN[C@H](C)Cc1ccc(OC)c(S(N)(=O)=O)c1 [Tamsulosin, tamsulosin]
- MEC (minimum effective concentration), maximum contraction speed (2D hiPSC-CMs [2]): >3.0 µM
- Concentration up to which no effect on active force was observed (3D ECTs [1]): 1.0 µM
- MEC (minimum effective concentration), active force (3D ECTs [1]): 3.0 µM

SMILES: CN(C)C/C=C(/c1ccc(Br)cc1)c1cccnc1 [Zimelidine, zimelidine]
- MEC (minimum effective concentration), maximum contraction speed (2D hiPSC-CMs [2]): >0.10 µM
- Concentration up to which no effect on active force was observed (3D ECTs [1]): 3.0 µM

SMILES: CC(CCc1ccc(O)cc1)NCCc1ccc(O)c(O)c1 (stereo not shown) [dobutamine]
- Inotropic effect in 2D hiPSC-CMs (previous study) (2D hiPSC-CMs [3]): positive inotropic effect

SMILES: Cc1[nH]c(=O)c(C#N)cc1-c1ccncc1 [milrinone]
- Inotropic effect in aligned hiPSC-CMs (aligned hiPSC-CMs): remained undetectable
- EC50 (3D ECTs [4]): 1.6 nM
